From PMC5025877 (Circulation research, 2014)
“Also recorded” adds a separate entry of the source. One block for each molecule: values may come before it.

Tests used:
Nox1 [1] = assay: Nox1 phosphorylation in VSMCs, IP anti-p22phox / Western blot anti-STY; format: cell-based, rat; conditions: for Nox1 phosphorylation on agonist treatment (other agonists): VSMC, Online Figure III, timing may be agonist dependent
How it was run: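 A7r5 rat aortic VSMCs in culture were stimulated with TNF-α, with or without PKC inhibitor pretreatment. Nox1 phosphorylation was detected by Western blotting with an anti-phospho-Ser/Thr/Tyr (anti-STY) antibody. n=3.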

Nox1 [2] = assay: superoxide in intact CosPhox cells with p47phox and NoxA1; format: cell-based; conditions: TNF-α (10 ng/ml), PDGF-BB (10 ng/ml), AngII (10^-7 M), PMA (10^-6 M), RLU/sec, n=4
How it was run: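 Cos7 cells stably expressing p22phox (CosPhox) were transfected with p47phox, NoxA1, and either wild-type or T429A Nox1. Superoxide was read as luminescence (RLU/sec) in intact cells immediately after agonist addition. The unstimulated signal was subtracted from the agonist signal, and values were normalized to cell number.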

NADPH oxidase = format: cell-based, rat; conditions: VSMC membrane fractions, lucigenin, RLU, n=5–15; for TNF-α-primed NADPH oxidase activity, effect of inhibitor: TNF-α pre-treatment
How it was run: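 Cultured rat (A7r5) aortic VSMCs were pretreated with the test compound (a PKC inhibitor) or with the flavoenzyme inhibitor DPI, then stimulated with TNF-α. NADPH oxidase activity was measured by lucigenin-enhanced chemiluminescence and reported as relative light units. n=5–15.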

Nox1 [3] = assay: ROS production by CM-H2DCF fluorescence in VSMCs; format: cell-based, murine
How it was run: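 Cultured aortic VSMCs from C57Bl6/J (WT) and Nox1-/y mice were pretreated with the test compound (a PKC inhibitor), then stimulated with TNF-α. ROS were imaged by CM-H2DCF fluorescence, with nuclei counterstained with ToPro3.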

VSMCs = assay: VSMC migration to TNF-α; format: cell-based, murine
How it was run: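 Aortic VSMCs from WT C57Bl6/J and Nox1-/y mice were pretreated with the test compound (a PKC inhibitor), and their migration to TNF-α was counted. n=5–15.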

human recombinant PKC-βI [4] = assay: dot blot; format: biochemical; conditions: anti-p-STY; total peptide by Ponceau staining
How it was run: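 Input and product of the in vitro PKC-βI kinase reaction on the Nox1 T429 peptide were dot-blotted and probed with anti-p-STY. Total peptide was measured by Ponceau staining. Signal was quantified as the ratio of p-STY to total peptide. A phosphorylated T429 peptide was included.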

[5] = test system: NoxA1 activation domain (AD); assay: ITC binding of NoxA1 AD peptide with Nox1 peptides; conditions: for Kd: read-out: Kd (affinity) for NoxA1 AD, n=3 independent experiments
human recombinant PKC-βI [6] = assay: ITC in vitro kinase reaction of recombinant PKC-βI with Nox1 peptide; format: biochemical; conditions: slow return to baseline after heat of dilution
[7] = circular dichroism of peptides; format: physicochemical; conditions: negative dip below 200 nm, near-zero shoulders at longer wavelengths
p47^phox = assay: p47phox membrane recruitment; format: cell-based; conditions: WT versus T429A Nox1; Online Figure VIII
NoxA1 = NoxA1 membrane recruitment in CosPhox cells; format: cell-based; conditions: n=4
How it was run: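 CosPhox cells (Cos7 stably expressing p22phox, p47phox and p67phox) expressed p22phox, NoxA1, and either WT or T429A Nox1. After TNF-α treatment, membrane fractions were isolated and immunoblotted for NoxA1. Whole-cell lysates taken before membrane isolation were probed for GAPDH. n=4 independent experiments.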

[8] = molecular target: T1, phosphorylated Nox1 peptide (peptide containing phosphorylated Nox1 at T429); assay: ITC
T1 chain: KLKTQKIYF

Molecule: CCCCCCCCCCCCCC(=O)O[C@@H]1[C@@H](C)[C@@]2(O)[C@@H](C=C(CO)C[C@]3(O)C(=O)C(C)=C[C@@H]23)[C@@H]2C(C)(C)[C@]12OC(C)=O [PMA, phorbol myristate acetate, reference compound]
- Nox1 phosphorylation on agonist treatment (other agonists) (Nox1 [1]): phosphorylation of VSMC Nox1 occurs
- agonist-stimulated cellular superoxide, T429A Nox1 (Nox1 [2]): does not require phosphorylation of T429
- agonist-stimulated cellular superoxide, WT Nox1 (Nox1 [2]): increased

Molecule: COc1c(C[C@@H](C)OC(=O)Oc2ccc(O)cc2)c2c3c(C[C@@H](C)OC(=O)c4ccccc4)c(OC)c(=O)c4c(O)cc(OC)c(c5c(OC)cc(O)c(c1=O)c52)c43 [CalC, Calphostin C, reference compound]
- TNF-α-stimulated Nox1 phosphorylation, effect of pretreatment (Nox1 [1]; cultured A7r5 rat aortic VSMCs, TNF-α, n=3): inhibited
- TNF-α-primed NADPH oxidase activity, effect of inhibitor (NADPH oxidase): completely abolished
- Nox1-dependent ROS production, effect of pretreatment (Nox1 [3]; WT murine VSMCs, TNF-α): abrogated
- TNF-α-mediated migration, effect of pretreatment (VSMCs; WT murine VSMCs, n=5–15): blocked

Molecule: c1ccc2c(c1)[I+]c1ccccc1-2 [DPI]
- TNF-α-primed NADPH oxidase activity, effect of inhibitor (NADPH oxidase): completely abolished

- phosphorylation by PKC-βI, dot blot (human recombinant PKC-βI [4]): confirms phosphorylation
- interaction with NoxA1 (in words) [5]: no measurable interaction
- Kd [5]: > 100000 nM
- phosphorylation by PKC-βI (heat of reaction) (human recombinant PKC-βI [6]): substrate for PKC-βI
Molecule: KLKTQKIYF [Nox1 peptide]

- Kd [5]: 1500 ± 300 nM
Molecule: KLKT*QKIYF [pNox1 peptide]
- secondary structure by circular dichroism [7]: unstructured; also recorded: characteristic random coil signals

Molecule: angiotensin II (DRVYIHPF; Angiotensin-2; UniProt P01019 25-32, looked up) [AngII, reference compound]
- agonist-stimulated cellular superoxide, T429A Nox1 (Nox1 [2]): markedly attenuated
- agonist-stimulated cellular superoxide, WT Nox1 (Nox1 [2]): increased

Molecule: TNF-α
- p47phox membrane recruitment on TNF-α (p47^phox): WT but not T429A Nox1 caused a recruitment of p47^phox to the membrane
- Nox1 phosphorylation on agonist treatment (Nox1 [1]; cultured A7r5 rat aortic VSMCs, n=3): increased Nox1 phosphorylation
- NADPH oxidase activity on TNF-α pre-treatment (NADPH oxidase): primes NADPH oxidase activity
- agonist-stimulated cellular superoxide, T429A Nox1 (Nox1 [2]): markedly attenuated
- agonist-stimulated cellular superoxide, WT Nox1 (Nox1 [2]): increased
- ROS production on TNF-α (Nox1 [3]; WT versus Nox1^-/y VSMCs): robust ROS production in WT but not Nox1^-/y VSMCs
- VSMC migration to TNF-α (VSMCs; Nox1^-/y VSMCs compared): requires Nox1
- NoxA1 membrane translocation following TNF-α, T429A Nox1 (NoxA1; CosPhox cells with T429A Nox1): prevented
- TNF-α-induced NoxA1 membrane recruitment, WT Nox1 (NoxA1; CosPhox cells with p22phox, p47phox, NoxA1, WT Nox1): recruitment of NoxA1 to the membrane

B1: PDGF-BB: platelet-derived growth factor-BB (protein, UniProt P01127 82-190, looked up)
Platelet-derived growth …: SLGSLTIAEPAMIAECKTRTEVFEISRRLIDRTNANFLVWPPCVEVQRCSGCCNNRNVQCRPTQVQLRPVQVRKIEIVRKKPIFKKATVTLEDHLACKCETVAAARPVT
modifications: homodimer BB
- Nox1 phosphorylation on agonist treatment (other agonists) (Nox1 [1]): phosphorylation of VSMC Nox1 occurs
- agonist-stimulated cellular superoxide, T429A Nox1 (Nox1 [2]): markedly attenuated
- agonist-stimulated cellular superoxide, WT Nox1 (Nox1 [2]): increased

- Kd [8]: 1500 nM
- stoichiometry N [8]: 0.86
Molecule: EPVDFLGKAKVVASAIP (modifications not checked) [NoxA1 activation domain peptide]
